# Source: ChEMBL document CHEMBL5058577, “EUbOPEN Chemogenomics Library 2 (Multiplex)” (2022)
# Test system: Fibroblast
# Experiment: Multiplex assay against human fibroblast
# Format: toxicity, cell-based
# Summary of the method: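 Imaging took place on a CQ1 microscope at 37°C and 5% CO2 once compound had been added to live cells stained at seeding with Hoechst33342, BioTracker Green Microtubule Cytoskeleton Dye, MitoTracker Red and Annexin V Alexa Fluor 680. CellPathfinder machine-learning gating classed cells as Hoechst high-intensity objects or normal cells, classed normal cells as having healthy, pyknosed or fragmented nuclei, and classed pyknosed cells as mitotic or apoptotic. Tubulin, mitochondrial-mass and membrane-permeability phenotypes are per cents of the healthy-nucleus cells.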
# [1] = 12 h, 1 µM, compound concentration 1 uM, replicate 1
# [2] = 12 h, 1 µM, compound concentration 1 uM, replicate 2
# [3] = 12 h, 10 µM, compound concentration 10 uM, replicate 1
# [4] = 12 h, 10 µM, compound concentration 10 uM, replicate 2
# [5] = 24 h, 1 µM, compound concentration 1 uM, replicate 1
# [6] = 24 h, 1 µM, compound concentration 1 uM, replicate 2
# [7] = 24 h, 10 µM, compound concentration 10 uM, replicate 1
# [8] = 24 h, 10 µM, compound concentration 10 uM, replicate 2
# [9] = 48 h, 1 µM, compound concentration 1 uM, replicate 1
# [10] = 48 h, 1 µM, compound concentration 1 uM, replicate 2
# [11] = 48 h, 10 µM, compound concentration 10 uM, replicate 1
# [12] = 48 h, 10 µM, compound concentration 10 uM, replicate 2
compound,measurement,setting,value
Cc1ccc(/C(=C\CN2CCCC2)c2ccccn2)cc1 [TRIPROLIDINE],Population Apoptotic (%),[1],52%
same,Population Fragmented Nuclei (%),[1],17%
same,Population Healthy Nuclei (%),[1],64%
same,Population Hoechst High Intensity Objects (%),[1],3%
same,Population Membrane Permeable-Phenotype (%),[1],0%
same,Population Mitochondria Different-Phenotype (%),[1],9%
same,Population Mitotic Cells (%),[1],47%
same,Population Normal (%),[1],96%
same,Population Pyknosed Nuclei (%),[1],18%
same,Population Tubulin-Different-Phenotype (%),[1],29%
same,Total Cell Count,[1],119
same,Population Apoptotic (%),[2],41%
same,Population Fragmented Nuclei (%),[2],28%
same,Population Healthy Nuclei (%),[2],45%
same,Population Hoechst High Intensity Objects (%),[2],4%
same,Population Membrane Permeable-Phenotype (%),[2],1%
same,Population Mitotic Cells (%),[2],58%
same,Population Normal (%),[2],95%
same,Population Pyknosed Nuclei (%),[2],25%
same,Population Tubulin-Different-Phenotype (%),[2],60%
same,Total Cell Count,[2],127
same,Population Apoptotic (%),[3],57%
same,Population Fragmented Nuclei (%),[3],14%
same,Population Healthy Nuclei (%),[3],64%
same,Population Hoechst High Intensity Objects (%),[3],2%
same,Population Membrane Permeable-Phenotype (%),[3],0%
same,Population Mitochondria Different-Phenotype (%),[3],5%
same,Population Mitotic Cells (%),[3],42%
same,Population Normal (%),[3],97%
same,Population Pyknosed Nuclei (%),[3],20%
same,Population Tubulin-Different-Phenotype (%),[3],44%
same,Total Cell Count,[3],139
same,Population Apoptotic (%),[4],50%
same,Population Fragmented Nuclei (%),[4],26%
same,Population Healthy Nuclei (%),[4],52%
same,Population Membrane Permeable-Phenotype (%),[4],9%
same,Population Mitochondria Different-Phenotype (%),[4],9%
same,Population Mitotic Cells (%),[4],50%
same,Population Pyknosed Nuclei (%),[4],21%
same,Population Tubulin-Different-Phenotype (%),[4],59%
same,Total Cell Count,[4],141
same,Population Apoptotic (%),[5],43%
same,Population Fragmented Nuclei (%),[5],17%
same,Population Healthy Nuclei (%),[5],69%
same,Population Hoechst High Intensity Objects (%),[5],4%
same,Population Membrane Permeable-Phenotype (%),[5],1%
same,Population Mitochondria Different-Phenotype (%),[5],3%
same,Population Mitotic Cells (%),[5],56%
same,Population Normal (%),[5],95%
same,Population Pyknosed Nuclei (%),[5],13%
same,Population Tubulin-Different-Phenotype (%),[5],23%
same,Total Cell Count,[5],128
same,Population Apoptotic (%),[6],46%
same,Population Fragmented Nuclei (%),[6],29%
same,Population Healthy Nuclei (%),[6],43%
same,Population Hoechst High Intensity Objects (%),[6],9%
same,Population Membrane Permeable-Phenotype (%),[6],6%
same,Population Mitochondria Different-Phenotype (%),[6],6%
same,Population Mitotic Cells (%),[6],53%
same,Population Normal (%),[6],90%
same,Population Pyknosed Nuclei (%),[6],27%
same,Population Tubulin-Different-Phenotype (%),[6],64%
same,Total Cell Count,[6],121
same,Population Apoptotic (%),[7],47%
same,Population Fragmented Nuclei (%),[7],15%
same,Population Healthy Nuclei (%),[7],68%
same,Population Hoechst High Intensity Objects (%),[7],4%
same,Population Membrane Permeable-Phenotype (%),[7],0%
same,Population Mitochondria Different-Phenotype (%),[7],3%
same,Population Mitotic Cells (%),[7],52%
same,Population Normal (%),[7],95%
same,Population Pyknosed Nuclei (%),[7],15%
same,Population Tubulin-Different-Phenotype (%),[7],41%
same,Total Cell Count,[7],142
same,Population Apoptotic (%),[8],58%
same,Population Fragmented Nuclei (%),[8],29%
same,Population Healthy Nuclei (%),[8],52%
same,Population Hoechst High Intensity Objects (%),[8],2%
same,Population Membrane Permeable-Phenotype (%),[8],6%
same,Population Mitochondria Different-Phenotype (%),[8],12%
same,Population Mitotic Cells (%),[8],41%
same,Population Normal (%),[8],97%
same,Population Pyknosed Nuclei (%),[8],17%
same,Population Tubulin-Different-Phenotype (%),[8],62%
same,Total Cell Count,[8],141
same,Population Apoptotic (%),[9],54%
same,Population Fragmented Nuclei (%),[9],26%
same,Population Healthy Nuclei (%),[9],65%
same,Population Hoechst High Intensity Objects (%),[9],3%
same,Population Membrane Permeable-Phenotype (%),[9],1%
same,Population Mitochondria Different-Phenotype (%),[9],2%
same,Population Mitotic Cells (%),[9],45%
same,Population Normal (%),[9],96%
same,Population Pyknosed Nuclei (%),[9],8%
same,Population Tubulin-Different-Phenotype (%),[9],31%
same,Total Cell Count,[9],135
same,Population Apoptotic (%),[10],52%
same,Population Fragmented Nuclei (%),[10],29%
same,Population Healthy Nuclei (%),[10],48%
same,Population Hoechst High Intensity Objects (%),[10],7%
same,Population Membrane Permeable-Phenotype (%),[10],7%
same,Population Mitochondria Different-Phenotype (%),[10],10%
same,Population Mitotic Cells (%),[10],48%
same,Population Normal (%),[10],92%
same,Population Pyknosed Nuclei (%),[10],21%
same,Population Tubulin-Different-Phenotype (%),[10],57%
same,Total Cell Count,[10],124
same,Population Apoptotic (%),[11],38%
same,Population Fragmented Nuclei (%),[11],20%
same,Population Healthy Nuclei (%),[11],69%
same,Population Hoechst High Intensity Objects (%),[11],7%
same,Population Membrane Permeable-Phenotype (%),[11],1%
same,Population Mitochondria Different-Phenotype (%),[11],6%
same,Population Mitotic Cells (%),[11],61%
same,Population Normal (%),[11],92%
same,Population Pyknosed Nuclei (%),[11],9%
same,Population Tubulin-Different-Phenotype (%),[11],35%
same,Total Cell Count,[11],142
same,Population Apoptotic (%),[12],42%
same,Population Fragmented Nuclei (%),[12],32%
same,Population Healthy Nuclei (%),[12],56%
same,Population Hoechst High Intensity Objects (%),[12],5%
same,Population Membrane Permeable-Phenotype (%),[12],5%
same,Population Mitochondria Different-Phenotype (%),[12],9%
same,Population Mitotic Cells (%),[12],57%
same,Population Normal (%),[12],94%
same,Population Pyknosed Nuclei (%),[12],10%
same,Population Tubulin-Different-Phenotype (%),[12],54%
same,Total Cell Count,[12],140
